This is an account of results in ChEMBL document CHEMBL1129451, “Novel potent sigma 1 ligands: N-[omega-(tetralin-1-yl)alkyl]piperidine derivatives” (J Med Chem, 1996).

The target in test [1] is Glutamate NMDA receptor. The test can be described thus: Binding affinity was tested on Phencyclidine binding assay. The format is protein-complex assay. In short, it runs like this:
(§1)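 [3H]phencyclidine binding to rat hippocampus membranes, with (+)-N-allylnormetazocine (SKF 10,047) defining specific binding. […] Ki via Cheng–Prusoff with Bmax and Kd taken from saturation experiments.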

Test [2] concerns the target Sigma-1 receptor (Rattus norvegicus). The test can be described thus: Binding affinity was tested on Sigma-1 receptor using radioligand [3H](+)-pentazocine binding assay.
Test [3] deals with D(2) dopamine receptor (Rattus norvegicus) (UniProt P61169). The test can be described thus: (§2) Binding affinity of compound towards Dopamine receptor D2 was determined in rat striatal homogenate using [3H]- spiperone as radioligand. In short, it runs like this: (§3)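 Rat striatal membranes labelled with [3H]spiroperidol; (+)-butaclamol defined specific binding. […] Ki by Cheng–Prusoff using Bmax and Kd from saturation experiments. Tested as hydrogen oxalate salts (some hydrochlorides); oxalate interference excluded at highest concentration.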

For test [4], the target named is T1, Glutamate NMDA receptor (Rattus norvegicus) (UniProt P35439+Q00959+Q00960+Q00961+Q62645+Q8VHN2+Q9R1M7). The experiment in a line: Percentage specific displacement of radioligand [3H]phencyclidine from Phencyclidine receptor. It counts as protein-complex assay. The method in brief: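 Rat hippocampus membranes, [3H]phencyclidine radioligand; (+)-N-allylnormetazocine (SKF 10,047) defined specific binding. Percent specific displacement run in triplicate at a single stated compound concentration.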

For test [5], the target named is Serotonin 2 (5-HT2) receptor (Rattus norvegicus) (UniProt P30994+P08909+P14842). The experiment in a line: Percentage specific displacement of radioligand [3H]ketanserin from 5-hydroxytryptamine 2 receptor. The format is protein assay. Also on record: concentration or dose not given beside the values.
Test [6] addresses T2, 5-hydroxytryptamine receptor 1A (Rattus norvegicus, UniProt P19327).
T2 sequence (P19327 whole entry): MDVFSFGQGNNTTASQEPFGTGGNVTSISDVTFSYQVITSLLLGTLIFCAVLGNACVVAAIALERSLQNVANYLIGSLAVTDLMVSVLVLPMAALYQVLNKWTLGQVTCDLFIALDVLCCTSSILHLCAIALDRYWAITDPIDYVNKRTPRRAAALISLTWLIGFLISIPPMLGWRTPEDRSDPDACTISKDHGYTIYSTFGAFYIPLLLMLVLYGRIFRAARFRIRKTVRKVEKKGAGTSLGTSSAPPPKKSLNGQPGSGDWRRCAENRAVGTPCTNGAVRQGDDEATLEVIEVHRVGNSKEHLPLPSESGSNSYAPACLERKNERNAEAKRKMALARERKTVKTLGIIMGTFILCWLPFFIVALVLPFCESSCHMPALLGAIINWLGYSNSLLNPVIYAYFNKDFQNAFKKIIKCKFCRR
The test can be described thus: Binding affinity was tested on 5-hydroxytryptamine 1A receptor using radioligand [3H]5-HT binding assay. The method in brief: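 Six to nine drug concentrations, triplicate samples, two to three independent experiments. IC50 converted to Ki by Cheng–Prusoff, with Kd and Bmax from saturation experiments.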

In test [7] the target is D(2) dopamine receptor (Rattus norvegicus) (UniProt P61169). The experiment in a line: (§4) Binding affinity was tested on Dopamine receptor D2 using radioligand [3H]spiroperidol. Also on record: concentration or dose not given beside the values. In short, it runs like this:
as §3

Test [8] has as its target Serotonin 2 (5-HT2) receptor (Rattus norvegicus, UniProt P30994+P08909+P14842). The test can be described thus: Percentage specific displacement of radioligand [3H]-ketanserin from 5-hydroxytryptamine 2 receptor. The format is protein assay.
Test [9] deals with T3, D(2) dopamine receptor (Rattus norvegicus, UniProt P61169). The test is described as §4. In short, it runs like this: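 Ki by Cheng–Prusoff using Bmax and Kd from saturation experiments. Tested as hydrogen oxalate salts (some hydrochlorides); oxalate interference excluded at highest concentration.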
Test [10] can be described thus: Binding affinity of compound was tested on Phencyclidine binding assay.
In test [11] the target is T3, D(2) dopamine receptor. The description is as §2. The method in brief:
as §3

Test [12] concerns the target T1, Glutamate NMDA receptor (Rattus norvegicus). The experiment in a line: Binding affinity of compound was tested on Phencyclidine binding assay. The format is protein-complex assay. In short, it runs like this: as §1

Serotonin 2 (5-HT2) receptor (Rattus norvegicus), sequence (P08909 whole entry, looked up): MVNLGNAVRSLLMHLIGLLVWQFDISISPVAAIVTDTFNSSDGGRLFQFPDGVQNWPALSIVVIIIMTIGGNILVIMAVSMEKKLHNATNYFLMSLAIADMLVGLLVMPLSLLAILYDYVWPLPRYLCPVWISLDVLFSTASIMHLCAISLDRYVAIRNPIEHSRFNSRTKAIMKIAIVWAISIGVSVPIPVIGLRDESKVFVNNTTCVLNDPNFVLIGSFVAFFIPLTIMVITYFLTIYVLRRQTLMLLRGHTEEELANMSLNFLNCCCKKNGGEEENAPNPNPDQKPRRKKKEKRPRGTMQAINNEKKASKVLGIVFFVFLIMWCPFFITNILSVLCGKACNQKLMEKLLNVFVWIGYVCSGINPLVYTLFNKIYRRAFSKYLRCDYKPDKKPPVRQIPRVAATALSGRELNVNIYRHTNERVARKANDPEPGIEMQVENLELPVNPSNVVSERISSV
Serotonin 2 (5-HT2) receptor (Rattus norvegicus), sequence (P14842 whole entry, looked up): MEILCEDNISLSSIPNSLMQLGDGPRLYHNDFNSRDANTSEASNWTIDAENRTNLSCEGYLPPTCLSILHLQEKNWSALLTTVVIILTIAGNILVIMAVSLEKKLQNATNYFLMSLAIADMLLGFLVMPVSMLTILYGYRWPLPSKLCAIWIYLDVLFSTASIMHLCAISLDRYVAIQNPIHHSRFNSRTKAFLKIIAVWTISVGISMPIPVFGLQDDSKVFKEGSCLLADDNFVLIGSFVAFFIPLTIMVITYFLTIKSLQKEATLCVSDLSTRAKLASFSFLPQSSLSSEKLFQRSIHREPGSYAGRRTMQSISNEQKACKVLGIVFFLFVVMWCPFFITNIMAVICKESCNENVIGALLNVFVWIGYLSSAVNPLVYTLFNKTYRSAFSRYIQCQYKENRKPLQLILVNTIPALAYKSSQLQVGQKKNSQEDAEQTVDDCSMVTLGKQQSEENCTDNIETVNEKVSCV
Serotonin 2 (5-HT2) receptor (Rattus norvegicus), sequence (P30994 whole entry, looked up): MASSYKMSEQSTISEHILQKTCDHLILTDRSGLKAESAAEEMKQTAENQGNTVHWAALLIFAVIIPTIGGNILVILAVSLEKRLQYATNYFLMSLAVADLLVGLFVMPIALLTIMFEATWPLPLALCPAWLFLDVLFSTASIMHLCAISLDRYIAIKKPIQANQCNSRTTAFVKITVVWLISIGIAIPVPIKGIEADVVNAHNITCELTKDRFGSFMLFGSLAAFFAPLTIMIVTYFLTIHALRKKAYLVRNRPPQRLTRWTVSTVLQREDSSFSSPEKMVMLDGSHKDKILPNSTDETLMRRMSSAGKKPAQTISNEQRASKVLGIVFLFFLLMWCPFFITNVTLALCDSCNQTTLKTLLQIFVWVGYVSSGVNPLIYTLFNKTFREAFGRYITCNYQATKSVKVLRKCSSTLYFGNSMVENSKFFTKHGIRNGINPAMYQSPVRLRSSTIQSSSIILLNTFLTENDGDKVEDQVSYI
T3 sequence (P61169 whole entry): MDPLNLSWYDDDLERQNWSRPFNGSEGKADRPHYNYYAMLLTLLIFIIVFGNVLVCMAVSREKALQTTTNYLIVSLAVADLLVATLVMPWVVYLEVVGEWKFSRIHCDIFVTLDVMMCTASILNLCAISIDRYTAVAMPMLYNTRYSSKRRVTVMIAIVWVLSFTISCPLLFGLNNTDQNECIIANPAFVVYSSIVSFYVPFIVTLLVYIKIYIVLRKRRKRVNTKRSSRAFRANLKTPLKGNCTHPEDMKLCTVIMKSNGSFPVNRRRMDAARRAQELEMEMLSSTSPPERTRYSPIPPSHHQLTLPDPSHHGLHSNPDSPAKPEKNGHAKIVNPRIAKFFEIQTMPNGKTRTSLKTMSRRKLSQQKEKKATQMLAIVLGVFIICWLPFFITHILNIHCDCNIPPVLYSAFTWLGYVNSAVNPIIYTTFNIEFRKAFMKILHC
D(2) dopamine receptor (Rattus norvegicus), sequence (P61169 whole entry): as above

Take `c1ccc2c(c1)CCN(CCCCC1CCCc3ccccc31)C2` (configuration not stated): the Ki (usually a measure of affinity in units of concentration, obtained from inhibition or displacement) in [1] is over 92.6 µM; in test [2], 0.0037 µM.
As to `c1ccc2c(c1)CCCC2CCCN1CCCCC1` (configuration not stated), the Displacement in [3] is 0%; in test [4], 95%; in test [5], 21%. In addition, the Ki in [6] was over 1.43 µM.
On to `CC1(C)CCCN(CCCC2CCCc3cscc32)C1` (configuration not stated), for which the Ki is 0.0094 µM in test [1] and over 1.43 µM in test [6].
In the case of `c1ccc2c(c1)CCCC2CCCCN1CCCCC1` (configuration not stated), the Ki in test [1] is 5.56 µM; in test [2], 0.0047 µM; in test [6], over 1.43 µM. The Displacement in [7] was 27%; in test [5] it was 64%.
With `COc1ccc2c(c1)C(CCCN1CCCCC1)CCC2` (configuration not stated), the Displacement in [4] stood at 88%. The Ki was over 5.52 µM in test [8], 0.0632 µM in [2], over 1.43 µM in test [6] and over 1.85 µM in test [9].
Regarding `COc1cccc2c1CCCC2CCCN1CCCC(C)(C)C1` (configuration not stated), the Ki was 0.0342 µM in test [1], 0.898 µM in [6] and over 10 µM in [9].
Molecule `C=CCN1CCC2c3cc(O)ccc3CC1C2C` (configuration not stated) showed a Ki in [10] of 0.37 µM.
As for `c1cc2c(s1)CCCC2CCCN1CCCCC1` (configuration not stated), the inhibition constant (Ki) in test [1] is over 92.6 µM.
As to `CCCN(CCC)CCCCC1=CCCc2ccccc21`, the values for the Ki in test [1], in test [2] and in test [6] were 2.6 µM, 0.0039 µM and 0.357 µM, respectively. Also, the Displacement came out at 40% in test [7] and 60% in [5].
For the molecule `CCCN(CCC)CCCCC1CCCc2ccccc21` (configuration not stated), the Ki in [1] was found to be 9.91 µM; in [2] it was 0.0047 µM; in test [6], 0.2 µM. Further, the Displacement in test [7] came to 31%; in test [5], 66%.
Regarding `COc1cccc2c1CCCC2CCCN1CCCCC1` (configuration not stated), the inhibitory constant (Ki) in test [1] was 3.24 µM; in test [8], over 5.52 µM; in [6], over 1.43 µM; in test [9] it was over 1.85 µM.
On to `c1ccc(CC2CCN(CCCCC3CCCc4ccccc43)CC2)cc1` (configuration not stated), for which the Ki in test [1] was over 92.6 µM; in test [2] it was 0.03 µM; in test [6], 0.285 µM.
For the molecule `CCCN(CCC)CCCC1CCCc2ccccc21` (configuration not stated), the figures for the Ki in [1], in test [2] and in test [6] were 48.1 µM, 0.0067 µM and 0.4 µM, respectively. The Displacement in test [7] stood at 0%; in [5] it was 51%.
As for `CC1(C)CCCN(CCCCC2CCCc3ccccc32)C1` (configuration not stated), the inhibition constant Ki in [1] was over 92.6 µM; in [2] it was 0.0008 µM; in test [6] it was over 1.43 µM; in [9], over 10 µM.
As to `COc1cccc2c1CCCC2CCCN1CCC(Cc2ccccc2)CC1` (configuration not stated), the results for the Ki in test [1], in test [11] and in [6] were over 92.6 µM, 1.3 µM and under 0.00014 µM, respectively.
`C1=C(CCCCN2CCCCC2)c2ccccc2CC1`: the Displacement in [12] worked out at 92%; in [7], 0%; in [5], 12%. Also, the results for the Ki in test [2] and in test [6] were 0.0039 µM and over 1.43 µM, respectively.
